Screening results (PubChem)
PP5 inh = PP5 phosphatase inhibitors, primary screen, biochemical, fluorescence; Serine/threonine-protein phosphatase 5 (Homo sapiens), P53041; purified PP5c, OMFP substrate fluorescence; 320,000 tested, 0.18% active; AID 1987, 2009; inhibition, % at 6.7 µM;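 active = inhibition above the campaign's mean inhibition across all tested compounds plus 3 SD, cut at about 9.5% in these data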
Target sequence (P53041 whole entry, looked up): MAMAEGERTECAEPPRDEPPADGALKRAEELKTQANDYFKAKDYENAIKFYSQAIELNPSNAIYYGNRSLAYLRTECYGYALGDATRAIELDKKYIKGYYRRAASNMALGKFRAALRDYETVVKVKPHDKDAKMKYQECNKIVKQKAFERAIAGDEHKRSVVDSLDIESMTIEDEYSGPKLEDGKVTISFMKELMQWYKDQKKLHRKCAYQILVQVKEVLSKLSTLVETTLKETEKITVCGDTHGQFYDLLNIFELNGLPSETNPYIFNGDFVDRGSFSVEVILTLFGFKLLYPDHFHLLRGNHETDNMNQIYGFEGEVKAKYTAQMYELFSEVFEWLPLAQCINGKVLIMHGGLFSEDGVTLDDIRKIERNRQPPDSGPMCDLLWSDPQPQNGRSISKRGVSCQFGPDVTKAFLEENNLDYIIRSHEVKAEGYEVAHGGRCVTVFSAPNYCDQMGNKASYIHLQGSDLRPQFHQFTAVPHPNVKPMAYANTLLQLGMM
CTSL1 counter = Fasciola hepatica cathepsin L1 inhibitors, primary screen, counter-screen for PFM18AAP inhibitor project, biochemical, QFRET, fluorogenic peptide substrate | recombinant F. hepatica cathepsin L1, Z-Leu-Arg-MCA fluorescence | 300,000 tested, 0.49% active | inhibition, % at 5.96 µM | AID 1906, 2009;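 active = inhibition above the mean of all tested compounds plus 3 SD, set per screening campaign, cut at about 17% in these data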
PP1 inh = PP1-alpha phosphatase inhibitors, primary screen, counter-screen for PP5 inhibitor project, biochemical, fluorescence, OMFP substrate, single point; purified PP1alpha; 320,000 tested, 0.9% active; Serine/threonine-protein phosphatase PP1-alpha catalytic subunit (Homo sapiens), P62136; AID 2235, 2010; inhibition, % at 6.7 µM;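 active = inhibition above the mean inhibition of all tested compounds plus 3 SD, computed separately for each screening campaign, cut at about 15% in these data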
UCH37 inh = inhibitors of human UCH37 deubiquitinase, primary screen, biochemical, Ub-AMC cleavage, fluorescence. Ubiquitin carboxyl-terminal hydrolase isozyme L5 (Homo sapiens), Q9Y5K5. purified proteasome/UCH37. inhibition, % (concentration not given with the values). 330,000 tested, 0.33% active;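 active = mean inhibition over replicate wells above about 20%, limit read from the data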
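Assay system: Proteasome-bound UCH37. Buffer or medium: pH 7.4 Tris-HCl (50 mM) with ovalbumin, ATP-MgCl2, DTT. Incubation: 30 min preincubation with enzyme, 25 min cleavage at room temperature. Measured by: fluorescence, ex 355 nm, em 460 nm. Read-out basis: percent inhibition. Control set: wells without proteasome as full block, compound-free enzyme plus substrate as uninhibited.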
PREPL inh = PREPL enzyme inhibitors, primary screen, biochemical, fluorescence polarization. Prolyl endopeptidase-like (Homo sapiens), Q4J6C6. recombinant PREPL, fluorescence polarization activity-based probe. 320,000 tested, 0.68% active. inhibition, % at 5.96 µM; in the data active = inhibition above about 43%
UBC13 polyUb = UBC13 polyubiquitin chain formation inhibitors, primary screen, biochemical, TR-FRET, uHTS. Ubiquitin-conjugating enzyme E2 N (Homo sapiens), P61088. inhibition, % at 20 µM. 330,000 tested, 0.47% active; in the data active = inhibition above about 45%, passing the limit was not always enough
Target sequence (P61088 whole entry, looked up): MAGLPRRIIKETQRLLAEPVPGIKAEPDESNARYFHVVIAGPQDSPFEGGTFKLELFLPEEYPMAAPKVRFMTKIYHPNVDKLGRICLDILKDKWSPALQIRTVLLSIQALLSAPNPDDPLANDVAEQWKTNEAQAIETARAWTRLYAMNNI
Of the large screens only hits and unclear results are named; the others gave an inactive call. A selection: hits, their analogues and other compounds. The true share with any hit is near 2.3%.

Cc1ccc(S(=O)(=O)Nc2nc(-c3ccccc3)cs2)cc1	none
CCN(CC)S(=O)(=O)c1cccc(-c2n[nH]c(=S)n2N=Cc2ccc(OC(F)F)cc2)c1	none (no result: PP5 inh, CTSL1 counter, PP1 inh, PREPL inh, UBC13 polyUb)
CCOc1ccc(NC(=O)c2c[nH]n3c(=O)cc(C4CCN(C(=O)OC(C)(C)C)CC4)nc23)cc1	PP1 inh 16.2
COc1ccc2ccccc2c1C=Nn1cnnc1	none (no result: PP5 inh, CTSL1 counter, PP1 inh, PREPL inh, UBC13 polyUb)
Cc1cc(C)n(CC(O)Cn2ccc3ccccc32)n1 (stereo not given)	none
Cc1ccc(C=NNC(=O)c2ccc(Cn3cc([N+](=O)[O-])cn3)o2)cc1	none (no result: PP5 inh, CTSL1 counter, PP1 inh, PREPL inh, UBC13 polyUb)
COc1cccc(-c2nnc3sc(-c4ccccc4)nn23)c1	none
Cc1cccc(NC(=O)NCc2ccc3c(c2)cc(C)n3C)c1	none
Cc1cc(C)c2c(N)c(C(=O)Nc3ccccc3Cl)sc2n1	PP1 inh 17.3
ON=Cc1ccc(-c2ccccc2)o1	none (no result: PP5 inh, CTSL1 counter, PP1 inh, PREPL inh, UBC13 polyUb)
CON=C/C(C#N)=C/c1cc(C(=O)c2ccc(F)cc2)cn1C	none (no result: PP5 inh, CTSL1 counter, PP1 inh, PREPL inh, UBC13 polyUb)
COc1ccc(NC(=O)COc2ccc(Br)cc2)c(OC)c1	none
CCSC1=C(C#N)C(c2cccc(O)c2)CC(=O)N1 (stereo not given)	none
CC(=NO)c1no[n+]([O-])c1C(C)=NO	none (no result: PP5 inh, CTSL1 counter, PP1 inh, PREPL inh, UBC13 polyUb)
CC(=NOC(=O)c1cccc(Cl)c1)c1sc(C)nc1C	none (no result: PP5 inh, CTSL1 counter, PP1 inh, PREPL inh, UBC13 polyUb)
CCOc1ccc(N(C(=O)c2snc(C(N)=O)c2N)C(C(=O)NCC2CCCO2)c2ccco2)cc1 (stereo not given)	UBC13 polyUb 79.1
CC(=O)Nc1ccc(NS(=O)(=O)c2cccc3nonc23)cc1	CTSL1 counter 16.8
Cc1ccccc1C(=O)Nc1nnc(CC(=O)NN=Cc2ccco2)s1	none (no result: PP5 inh, CTSL1 counter, PP1 inh, PREPL inh, UBC13 polyUb)
Cn1c(=O)c2c(nc(NN=Cc3cccs3)n2Cc2ccc(Br)cc2)n(C)c1=O	none (no result: PP5 inh, CTSL1 counter, PP1 inh, PREPL inh, UBC13 polyUb)
Cc1nc(N)sc1C(=O)N/N=C/c1ccccc1[N+](=O)[O-]	UBC13 polyUb 94.8 (no result: UCH37 inh)
O=C(COC(=O)c1ccccc1Cc1ccccc1)Nc1ccc(SC(F)F)cc1	PP1 inh 16.1 (no result: UBC13 polyUb)
Cc1ccc(C(=O)c2ccccc2C(=O)OCC(=O)Nc2ccc(SC(F)F)cc2)cc1	none
N=c1c2c(-c3ccccc3)c(-c3ccccc3)n(Cc3ccccc3)c2ncn1CCCn1ccnc1	PP1 inh 15.3, UCH37 inh 23.6
CC(=O)Nc1ccc(C(=O)/C=C/c2ccco2)cc1	CTSL1 counter 22.4
CCOc1ccc(C=NN(C)c2ccccc2)cc1OC	none (no result: PP5 inh, CTSL1 counter, PP1 inh, PREPL inh, UBC13 polyUb)
N=c1c2c(-c3ccccc3)c(-c3ccccc3)n(Cc3ccco3)c2ncn1Cc1ccco1	PP1 inh 16.4
CC(=NNC(=O)c1ccco1)c1ccc(-c2ccccc2)cc1	none (no result: PP5 inh, CTSL1 counter, PP1 inh, PREPL inh, UBC13 polyUb)
C(#Cc1ccccc1)C[N+]1(CC#Cc2ccccc2)CCCC1	none
CCON=C(C)c1c(O)cc(C(C)(C)C)n(-c2ccccc2)c1=O	none (no result: PP5 inh, CTSL1 counter, PP1 inh, PREPL inh, UBC13 polyUb)
COc1ccc(-c2nc(N)ncc2-c2csc(C)n2)c(O)c1	none
CCCCN(C(=S)Nc1ccccc1)C1CCS(=O)(=O)C1 (stereo not given)	CTSL1 counter 17.7
COc1ccc2[nH]c3c(=O)n(CCc4ccccc4)cnc3c2c1	none
Cc1cc(SCC(=O)O)nc2ccccc12	none
CCOc1ccc(Nc2nc(N)nc(CSC(=S)N3CCOCC3)n2)cc1	CTSL1 counter 17.9
OCCN1CCN(CC#CCn2c3ccccc3c3ccccc32)CC1	UCH37 inh 22.7
CCCCN(CCCC)CCn1cnc2c([nH]c3ccc(OC)cc32)c1=O	CTSL1 counter 106.7
COc1ccc(C2CC(c3cccs3)=NN2S(C)(=O)=O)cc1OC (stereo not given)	none
O=C1CCCC(O)=C1N=Nc1ccc2c(c1)OCO2	UCH37 inh 20.2
Cc1c(C(=O)N2CC3(CC(c4cccc(NC(=O)CC(c5ccccc5)c5ccccc5)c4)=NO3)C[C@@H]2C(N)=O)cc([N+](=O)[O-])cc1[N+](=O)[O-] (stereo not given in full)	PP1 inh 16.0
CCN(CC)c1ccc(C=NNS(=O)(=O)c2ccc(CNC(C)=O)cc2)cc1	none (no result: PP5 inh, CTSL1 counter, PP1 inh, PREPL inh, UBC13 polyUb)
Cc1cc2cc(CNC(=O)Nc3cccc(Cl)c3)ccc2n1C	PP1 inh 16.2
O=[N+]([O-])c1cccc(N=NN(CCO)c2cccc([N+](=O)[O-])c2)c1	PREPL inh 51.9
O=C(c1ccccc1F)N(NC(=O)C(O)(c1ccccc1)c1ccccc1)c1ccccc1	PP1 inh 17.4
COc1cccc(C=NN2C(=O)NC3(CCCCC3)C2=O)c1O	none (no result: PP5 inh, CTSL1 counter, PP1 inh, PREPL inh, UBC13 polyUb)
COc1ccc(-n2c(C)cc(-c3cn4cccc(C)c4n3)c2C)cc1	PP1 inh 15.2
Cc1cc(C)c2c(N)c(C(=O)Nc3ccccc3Br)sc2n1	none
O=c1cc(N=Cc2coc3cc(Br)ccc3c2=O)[nH]c(=S)[nH]1	none (no result: PP5 inh, CTSL1 counter, PP1 inh, PREPL inh, UBC13 polyUb)
Cc1ccc(C(=O)Oc2oc(-c3ccco3)nc2C=Nc2ccc(Cl)cc2)cc1	CTSL1 counter 21.4
O=C(NNc1c2ccccc2nc2ccccc12)c1ccccc1Cl	CTSL1 counter 18.4
O=C(CCl)N(CCc1ccccc1)CCc1ccccc1	CTSL1 counter 39.5 (no result: UCH37 inh)
O=C(Oc1oc(-c2ccco2)nc1C=Nc1ccccc1)c1ccco1	CTSL1 counter 19.8
O=C1CCCC(O)=C1N=Nc1ccc(C(=O)O)cc1	none
Oc1c(C(c2cccs2)N2CCN(c3ccccc3)CC2)ccc2cccnc12 (stereo not given)	PP1 inh 18.6 (no result: UCH37 inh)
OC(CN1CCNCC1)Cn1ccc2ccccc21 (stereo not given)	PREPL inh 60.3 (no result: UCH37 inh)
CC(C)CCOC(=O)/C(=C/c1ccco1)NC(=O)/C=C/c1ccccc1	CTSL1 counter 22.2
COc1ccc(NC(=O)N2CCCC(CCC(=O)N(C)CCc3ccccn3)C2)cc1 (stereo not given)	CTSL1 counter 70.4
Cc1ccc(S(=O)(=O)Nc2ccccc2C(=O)Nc2nc(-c3ccc(F)cc3)cs2)cc1	PP1 inh 16.7
COC(=O)c1ccc(Nc2cc(C)nc3ccccc23)cc1	none
CCOC(=O)Cn1c(COc2ccccc2OC)[n+](C)c2ccccc21	none
